PAD4 FP inh – blocks human protein arginine deiminase 4; Q9UM07; recombinant PAD4, RCA probe fluorescence polarization; inhibition, % at 6.36 µM; hit rate 0.41% among 330,000;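 active = percent inhibition above a cutoff equal to the mean of all tested compounds plus 3 SD, cut at about 15% in these data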;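 note: 0% = PAD4 with RCA probe and DMSO and 100% = probe without PAD4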
SIAE primary – human SIAE inhibition, primary screen; Q9HAT2; SIAE FP-Rh probe binding, fluorescence polarization; inhibition, % at 9.66 µM; hit rate 0.69% among 370,000;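 active = inhibition above a cutoff: mean of compounds within the control limits plus 3 SD of those, cut at about 17% in these data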;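 note: 0% = plate median of compound wells and 100% = probe without SIAE protein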
TDP2 absorb – TDP2 (human) inhibition, absorbance primary screen. recombinant TDP2, T5PNP hydrolysis, p-nitrophenol absorbance 415 nm. inhibition, % at 12.8 µM. hit rate 0.34% among 370,000;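 active = inhibition above the mean of all tested compounds plus 3 SD, set per campaign, cut at about 25% in these data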;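 note: 0% = DMSO with enzyme and 100% = buffer with substrate but no TDP2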
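System – recombinant human TDP2 · Quantity – TDP2 enzyme at 120 nM final · Doses – single concentration, 12.8 µM nominal, with 1% DMSO · Incubation – 2 h at 37 °C · Measured by – epi absorbance of p-nitrophenol freed from T5PNP by hydrolysis · Read-out – % inhibition relative to enzyme-containing and enzyme-free wells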
TCR CD3 inh – blocks the human TCR-CD3 interaction. TAMRA-labeled TCR probe fluorescence, biochemical. inhibition, % at 9.4 µM. hit rate 0.37% among 360,000. AID 651800; in the data active = inhibition above about 19%;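 note: recombinant mutant TCR 2C K166C tagged with TAMRA read by polarization; 0% = receptor in buffer alone and 100% = receptor with positive control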
ABHD4 inh – ABHD4 (mouse) inhibition, primary FP screen; hit rate 0.54% among 370,000; purified mABHD4, FP-Rh probe fluorescence polarization; inhibition, % at 8.92 µM; AID 720543; Q8VD66;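 active = inhibition exceeding the mean over every tested compound plus 3 SD, cut at about 30% in these data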;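 note: 0% = plate median of compound wells and 100% = S159A mutant with DMSO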
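Test system: mABHD4 protein | Buffer or medium: HEPES pH 7.0 buffer, 150 mM NaCl, 0.01% Pluronic F-127 | Probe or stimulus: FP-Rh fluorescent activity-based probe, added after compound pre-incubation | Timing: Pre-incubation 45 min, probe exposure 60 min, at 25 °C | Technique: Fluorescence polarization, excitation 525 nm, emission 598 nm, BODIPY TMR filters | Repeats: Single well per compound (singlicate)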
HTRA1 inh – HTRA1 (human) protease inhibition; hit rate 0.5% among 340,000; AID 504803; Q92743; inhibition, % at 5.96 µM; recombinant HTRA1, FP-rhodamine activity-based probe, fluorescence polarization; in the data active = inhibition above about 36%;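 note: 0% = enzyme with DMSO and 100% = wells lacking enzyme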
Target sequence (Q92743 whole entry, looked up): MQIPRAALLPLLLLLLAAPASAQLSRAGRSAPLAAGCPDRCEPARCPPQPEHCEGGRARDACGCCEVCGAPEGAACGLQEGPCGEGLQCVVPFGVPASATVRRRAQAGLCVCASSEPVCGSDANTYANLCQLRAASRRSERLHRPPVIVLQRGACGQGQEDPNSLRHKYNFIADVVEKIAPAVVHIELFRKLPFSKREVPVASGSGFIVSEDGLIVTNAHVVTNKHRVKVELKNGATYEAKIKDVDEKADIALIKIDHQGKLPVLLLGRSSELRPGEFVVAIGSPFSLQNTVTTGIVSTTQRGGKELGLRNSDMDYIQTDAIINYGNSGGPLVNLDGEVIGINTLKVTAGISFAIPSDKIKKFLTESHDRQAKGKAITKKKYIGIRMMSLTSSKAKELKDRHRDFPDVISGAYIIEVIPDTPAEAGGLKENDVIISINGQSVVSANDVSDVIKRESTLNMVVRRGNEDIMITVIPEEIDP
* hit, by the source's call; / = not tested or not shown. In the library only some 2% were active in any assay of this set; here they are far more common.

SMILES	PAD4 FP inh	SIAE primary	TDP2 absorb	TCR CD3 inh	ABHD4 inh	HTRA1 inh
NC(N)=N/N=C/c1ccc(OCc2ccccc2)c(OCc2ccccc2)c1	-11	25*	-13	-8	20	-41
CN(C(=O)COC(=O)c1nn(C)c(=O)c2ccccc12)c1c(N)n(Cc2ccccc2)c(=O)[nH]c1=O	-3	-2	9	7	3	0
C[C@H]1CN([C@@H](C)CO)C(=O)CCCn2cc(nn2)CO[C@@H]1CN(C)C(=O)c1ccncc1	/	-5	-5	5	1	5
Cc1ccccc1Nc1cc2ccccc2c(=O)[nH]1	59*	/	/	/	/	0
COCCNC(=O)C(c1ccc(OC)cc1)N(C(=O)Cn1nnc2ccccc21)c1cccnc1 (centres undefined)	-7	-6	-9	-6	1	0
COc1ccccc1C(=O)Nc1ccc(S(=O)(=O)Nc2cc(C)on2)cc1	-4	27*	6	2	0	0
COc1cc([N+](=O)[O-])cc(/C=N/NC(=O)C(O)(c2ccccc2)c2ccccc2)c1O	3	9	-13	-11	9	16
CC(C)N1CC=C2C(C#N)=C(N)C(C#N)(C#N)[C@H](c3ccoc3)[C@H]2C1	49*	/	/	/	/	/
CCc1cccc2cc3c(N)c(C(=O)Nc4ccc(S(=O)(=O)N5CCCC5)cc4)sc3nc12	3	27*	12	-7	7	-4
O=c1oc2cc([N+](=O)[O-])ccc2nc1/C=C(\O)c1cccc(Br)c1	2	6	-9	-11	39*	3
O=C(O)c1[nH]c2ccccc2c1C(c1cc(Cl)cc([N+](=O)[O-])c1O)c1c(C(=O)O)[nH]c2ccccc12	2	0	23	1	68*	35
O=C(O)c1ccc(-n2cccc2/C=C2/NC(=O)N(c3ccccc3)C2=O)cc1	4	2	-9	24*	4	1
N#Cc1ccc(S(=O)(=O)N2CCCCC2c2cc(C(=O)NCc3cccnc3)no2)cc1 (centres undefined)	/	-2	12	-5	0	/
CCOC(=O)CC(NC(=O)C(CC)c1ccccc1)c1ccccc1Cl (centres undefined)	-1	1	0	0	-4	-3
CC1(C(=O)NS(=O)(=O)C2CC2)CCN(C(=O)c2cc3ccccc3s2)C1 (centres undefined)	/	-5	0	-10	3	/
Cc1ccc(SCC(=O)OCC(=O)N2CCN(C(=O)c3ccco3)CC2)c(C)c1	4	-1	-13	0	-2	-3
CCN1CC=C2C(C#N)=C(N)C(C#N)(C#N)C(c3cc(Cl)ccc3Cl)C2C1 (centres undefined)	22*	7	6	6	23	17
COc1cc(/C=C2/C(=O)c3cccc([N+](=O)[O-])c3C2=O)c(Br)cc1O	-6	-15	6	-7	46*	30
CC(C)c1ccc(S(=O)(=O)/N=C2/C=C(Sc3ncn[nH]3)C(=O)c3ccccc32)cc1	38*	/	/	/	/	29
COC/C=C/C1=CC2=CC(=O)C(C)(OC(=O)c3ccco3)C(=O)C2=CO1 (centres undefined)	24*	/	/	/	/	/
CNC(=O)c1cc(S(=O)(=O)Nc2ccc(C)cc2C)ccc1C	-4	-4	-2	4	4	0
O=c1c2ccccc2sn1-c1ccc(S(=O)(=O)N2CCCC2)cc1	23*	-15	-8	5	-24	-6
O=C1CCCCC1CCS(=O)(=O)NCc1ccccc1 (centres undefined)	/	-1	10	8	5	/
O=C(Nc1ccc(Nc2cccnc2)cc1)c1c[nH]c2ccccc12	/	13	0	0	42*	/
C[n+]1ccccc1Nc1cc([N+](=O)[O-])ccc1N	4	11	-23	-3	-5	4
SMILES	PAD4 FP inh	SIAE primary	TDP2 absorb	TCR CD3 inh	ABHD4 inh	HTRA1 inh
O=C(NCc1cccnc1)C(=O)c1c[nH]c2ccccc12	-1	4	-4	3	0	-2
N#Cc1c(N)sc(=S)c2c1CCN(Cc1ccccc1)C2	54*	/	/	/	/	/
CCCN1C=CC(=C/C=C(\C#N)C(=O)OCC)C=C1	-1	/	/	/	/	/
O=C(O)C1Nc2c(C(F)(F)F)ccc(Cl)c2C2C=CCC12 (centres undefined)	-4	4	2	0	36*	20
Oc1ccc(/C=N\Nc2cc(N3CCOCC3)nc(N3CCOCC3)n2)c(O)c1	-2	23*	-10	-7	13	6
Cc1ccc(S(=O)(=O)N2CCN(C3CCN(Cc4ccccc4)CC3)CC2)cc1	-4	1	-10	0	-1	-1
CN(C)S(=O)(=O)c1cccc(-n2sc3ccccc3c2=O)c1	27*	-16	-8	6	-41	-9
